From PubChem
M1 ag – activates the M1 muscarinic receptor; CHO-M1 cells, Fluo-4 calcium fluorescence, agonist mode; active compounds read high; B-score at 10 µM; 3% of 64,000 active;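 active means fluorescence rise, raw or as B-score row- and column-corrected plate score, outside the 99.7% band of its plate's samples, either direction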
M1 antag – M1 muscarinic receptor (rat) antagonism. CHO-M1 cells, Fluo-4 calcium, ACh EC80 antagonist mode; active compounds read low. B-score at 10 µM. 3.4% of 64,000 active. AID 628;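 active means calcium fluorescence response, raw or row-and-column corrected B-score, differing from the plate sample mean either way at a set confidence level, mostly lower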
Target sequence (P08482 whole entry, looked up): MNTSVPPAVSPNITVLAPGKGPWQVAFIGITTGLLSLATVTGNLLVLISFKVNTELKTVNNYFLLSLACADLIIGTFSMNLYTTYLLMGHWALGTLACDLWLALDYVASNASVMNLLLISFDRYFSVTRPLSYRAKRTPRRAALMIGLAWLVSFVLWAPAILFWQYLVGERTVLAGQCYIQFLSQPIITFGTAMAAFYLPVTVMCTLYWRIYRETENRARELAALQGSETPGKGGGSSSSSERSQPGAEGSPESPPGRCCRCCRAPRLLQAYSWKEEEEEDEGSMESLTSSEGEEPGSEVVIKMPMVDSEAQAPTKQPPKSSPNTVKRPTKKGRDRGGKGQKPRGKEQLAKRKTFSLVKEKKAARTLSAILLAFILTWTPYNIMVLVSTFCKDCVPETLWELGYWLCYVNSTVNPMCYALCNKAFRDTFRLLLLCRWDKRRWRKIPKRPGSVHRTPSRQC
Ecoli tolC – E. coli tolC mutant growth inhibition; E. coli BW25113 tolC mutant growth, OD615; 2.2% of 65,000 active; growth inhibition, % at 10 µM (by protocol); AID 573;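 active means growth inhibition at or above a cutoff equal to the mean over every tested compound plus 3 SD, cut at about 60% in these data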;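 further: growth measured after 20 h incubation at 37 °C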
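Test system: E. coli BW25113 ΔtolC::kan bacteria | Medium: Kanamycin-containing LB broth (50 µg/mL) | Dosing: One dose of 10 µM final | Times: 20 h incubation with compound, 37 °C | Detection: Optical density read at 615 nm | Read-out basis: Percent growth inhibition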
E coli WT exp – blocks growth of wild type E. coli BW25113; 0.15% of 98,000 active; OD600 absorbance; growth inhibition, % at 100 µM;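 active means growth inhibition above about 50% at one test dose, limit read from the data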;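 further: growth measured after 20 h incubation at 37 °C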
WNV NS2B-NS3 inh – WNV NS2B-NS3 proteinase inhibition; P06935; WNV NS2B-NS3 protease, fluorogenic substrate Ex360/Em465; active compounds read low; z-score (no concentration beside the values); 0.18% of 65,000 active; AID 577; in the data active means z-score below about -3
AP complement – alternative pathway complement inhibition, orthogonal assay; inhibition, % at 5 µM; Human serum alternative complement pathway, LPS-coated ELISA, C3 deposition; tested in compound mixtures; 0.08% of 62,000 active; AID 1235;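 active means inhibition above 30% in each of the two pooled mixtures holding the compound, so the lower value exceeds 30%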
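Assay system: Human serum alternative complement pathway, C3 deposition on LPS-coated wells | Incubation: 1 h serum-compound exposure at 37 °C | Doses: 5 µM per compound in ten-compound mixtures | Read-out: Percent inhibition | Technique: ELISA with HRP anti-human C3 antibody, TMB substrate, absorbance 450 nm | Replication: Two pool placements per compound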
M1 agonist conf – rat M1 muscarinic agonism, confirmation; shares compounds with M1 ag; CHO-M1 cells, Fluo-4 calcium fluorescence, agonist mode; actives lie on both sides; fluorescence change (max-min) at 10 µM; 19% of 1,700 active; AID 1488;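 active means fluorescence change differs from the solvent-only DMSO control mean at a set confidence level in both duplicate runs; inconclusive means differs from solvent-only control mean in just one of two runs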;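 further: an EC20 dose of acetylcholine follows compound addition during the same imaging run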
M4 ag counter – rat M4 muscarinic agonism, M1 counter-screen; 9% of 1,700 active; shares compounds with M1 ag; fluorescence change (max-min) at 10 µM; CHO M4/Gqi5 cells, Fluo-4 calcium fluorescence, agonist mode; actives lie on both sides;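 active means fluorescence change differing from the plate's solvent-only control wells at 99.7% confidence in both duplicates, whether higher or lower; inconclusive means differs from solvent controls in only one of two duplicates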
Numbers stand for hits; 0 = inactive; ? = inconclusive; - = no result shown. This is a sample that favours compounds with a hit; in the whole collection about 5.2% have one here.

SMILES	M1 ag	M1 antag	Ecoli tolC	E coli WT exp	WNV NS2B-NS3 inh	AP complement	M1 agonist conf	M4 ag counter
O=c1[nH]c2c(s1)C(c1ccco1)C1C3CCC(C3)C1S2 (stereo not given)	0	0	0	0	0	0	-	-
CCc1nn(C(C)C(=O)NCCN2CCN(c3cccc(C)c3C)CC2)c(=O)c2cc3occc3n12 (stereo not given)	3.79	0	0	0	0	0	?	0
CCN1C(=O)c2cccc3c(S(=O)(=O)Nc4ccc(OC)cc4OC)ccc1c23	5.3	0	0	0	0	0	0	0
O=C(CCNS(=O)(=O)c1cccc2nsnc12)N1CCc2ccccc21	0	0	0	0	0	0	-	-
COc1cc(-c2nnc(SCC#CCO)o2)cc(OC)c1OC	5.84	0	0	0	0	0	0	0
Cc1cc(S(=O)(=O)N2CCN(Cc3ccc4c(c3)OCO4)CC2)cc(C)c1N1CCCC1=O	3.3	0	0	0	0	0	0	0
O=C(O)[C@@H](c1ccccc1)N1Cc2ccccc2C1=O	3	0	0	0	0	0	?	0
CCN1CCc2c(sc(NC(=O)c3ccc(S(=O)(=O)N4CCOCC4)cc3)c2C(N)=O)C1	0	0	0	0	0	0	-	-
CCOC(=O)N1CCN(CC(O)COCc2ccccc2)CC1 (stereo not given)	-	-	-	0	-	-	-	-
Cc1nc(SCC(=O)NCc2ccco2)c2c(C)c(C)sc2n1	11	0	0	0	0	0	0	0
COc1cccc(NC(=O)CCSc2nnc3scc(-c4ccccc4)n23)c1	0	0	0	-	0	0	-	-
COc1ccc(CNC(=O)c2cc3c(C)nc4ccccc4c3o2)c(OC)c1	4.86	0	0	0	0	0	0	0
Cc1nn(-c2ccccc2)c(C)c1C(=O)OCC(=O)c1c(N)n(CC(C)C)c(=O)n(C)c1=O	4.06	0	0	0	0	0	0	0
c1ccc(-n2c(-c3ccncc3)nnc2-c2cccs2)cc1	9.2	0	0	0	0	0	?	?
CCN(CC)S(=O)(=O)c1ccc(S(=O)(=O)Nc2ccc(C(=O)N3CCCC3)cc2)cc1	2.21	0	0	0	0	0	0	0
Oc1c(/C=N/c2ncn[nH]2)ccc2ccccc12	4.9	0	0	0	0	0	0	?
C[N+](C)(C)C/C=C1/COCO1	49	-13	0	0	0	0	437	178
CCOC(=O)C(CC)n1cnc2c(cnn2-c2ccc(Cl)cc2)c1=O (stereo not given)	55.1	-6.19	0	0	0	0	0	0
Cc1cc2ccccc2n1CCNC(=O)c1ccccc1	0	0	0	0	0	0	-	-
CC(=O)Nc1sc2c(c1CN1CCN(C)CC1)CCCC2	-	-	-	0	-	-	-	-
Cc1oc(-c2ccc(Cl)cc2)nc1CN1CCC(C(=O)N2CCc3ccccc3C2)CC1	5.7	-3.7	0	0	0	0	?	0
C=CCOC(=O)C1=C(C)NC(=O)NC1c1ccc(OC(=O)c2ccco2)c(OC)c1 (stereo not given)	0	0	0	0	0	0	-	-
COc1ccc(OC)c(/C=c2\sc3nc(-c4cccs4)nn3c2=O)c1	13.4	0	0	0	0	0	478	556
N#C/C(C(N)=O)=c1/ccc2c(c1)N1C3=C(CCCC3)CC3CCCCC31N=2 (stereo not given)	5.2	0	0	0	0	0	0	0
Cc1cnc(C)c(N2CCC(C(=O)NC(C)c3cccs3)CC2)n1 (stereo not given)	0	0	0	0	0	-	-	-
SMILES	M1 ag	M1 antag	Ecoli tolC	E coli WT exp	WNV NS2B-NS3 inh	AP complement	M1 agonist conf	M4 ag counter
CCCC1C2C(=O)N(c3ccccc3OCC)C(=O)C2ON1c1ccccc1 (stereo not given)	-	-	-	0	-	-	-	-
Cc1ccc(C)c(N2CCN(C(=O)c3ccc(CS(=O)(=O)c4ccccc4C)o3)CC2)c1	2.8	0	0	0	0	0	0	0
COc1ccc(OCC(=O)N2CCN(c3nnc(-c4ccccc4)c4ccccc34)CC2)cc1	7.3	-7	0	0	0	0	?	0
CCN1CCN(c2ccc(NC(=O)c3cccc(OCc4ccccc4)c3)cc2)CC1	-	-	-	0	-	-	-	-
COc1ccc(CSc2nnnn2Cc2ccccc2)cc1OC	0	0	0	0	0	0	-	-
Nc1nc(-c2cccc(NS(=O)(=O)c3ccccc3)c2)cs1	0	0	0	0	0	0	-	-
CCc1nnc(SCc2cn3c(C)cc(C)nc3n2)n1N	0	0	0	0	0	0	-	-
Cc1cc(NCCCN2CCOCC2)n2nc(C)c(-c3ccccc3)c2n1	0	0	0	0	0	0	-	-
COc1ccc(-c2cc(C(F)(F)F)nc(SCCC(=O)Nc3cc(C)on3)n2)cc1	0	0	0	0	0	-	-	-
CCSc1n[nH]c(=O)[nH]c1=O	-	-	0	0	0	0	-	-
COc1ccc(S(=O)(=O)N(Cc2cc3ccc(OC)cc3[nH]c2=O)CC2COCCO2)cc1 (stereo not given)	4.9	0	0	0	0	0	0	?
CCCCOC(=O)c1ccc(NC(C)=O)cc1	0	0	0	0	0	0	-	-
COC(=O)c1ccc(C(=O)OC)c(NC(=O)c2ocnc2C)c1	0	0	0	-	0	0	-	-
COc1ccc2c(CC(=O)OCC(=O)c3ccc(F)cc3)coc2c1	0	0	0	0	0	0	-	-
CC1(NC(=O)c2cc(S(=O)(=O)N3CCCCC3)ccc2Cl)CCS(=O)(=O)C1 (stereo not given)	-	-	-	0	-	-	-	-
COc1ccc(-n2cnc3c(cnn3CCC#N)c2=N)cc1	0	0	0	0	0	0	-	-
Cc1ccc(Nc2nc(C)c(CCC(C)C)c(=O)[nH]2)cc1	0	0	0	0	0	0	-	-
CCCCOc1[nH]c2nc(-c3ccco3)n(Cc3ccco3)c(=N)c2c1C#N	15	0	78	0	0	0	0	0
Cc1ccc(C2C(C#N)=C(N)SC(N)=C2C#N)c(C)c1	10.9	0	0	0	0	0	0	0
CCOC(=O)Cc1csc(NC(=O)c2ccc3c(c2)OCO3)n1	-2.35	0	0	0	0	0	0	?
Nc1cccc2c1C(=O)N(C(=O)c1ccc(S(=O)(=O)N3CCCCCC3)cc1)C2=O	7.5	0	0	0	0	0	0	0
CCn1c(N2CCC(Cc3ccccc3)CC2)nc2c1c(=O)[nH]c(=O)n2C	5.39	0	0	0	0	0	?	0
O=C(c1cc2nc(-c3ccccc3)cc(-c3ccccc3)n2n1)N1CCN(C(=O)c2ccco2)CC1	3.45	0	0	0	0	0	0	0
Cc1cc(C)n(-c2nc3ccccc3c(=O)n2OCC(=O)Nc2c(C)cccc2C)n1	0	0	0	0	0	0	-	-
